Laboratory results taken from ChEMBL document CHEMBL5357044, “Discovery of a dual-acting inhibitor of interleukin-1β and STATs for the treatment of inflammatory bowel disease” (RSC Med Chem, 2024).
Active and inactive are the calls of the source. No cut-off for these calls is given here.

Columns and labels:
[1] = biological target: NACHT, LRR and PYD domains-containing protein 3 (Mus musculus) (UniProt Q8R4B8); test: Inhibition of NLRP3 inflammasome activation in mouse BMDM cells assessed as reduction in LPS-stimulated ASC specks formation at 50 to 200 nM pretreated for 1 hr followed by nigericin treatment for 30 mins by immunofluorescence analysis; type: cell-based; settings: dose 50-200 nM, time 1.5 hrs
Chain of NACHT, LRR and PYD domains-containing protein 3 (Mus musculus) (Q8R4B8 whole entry, the tested form may be a part): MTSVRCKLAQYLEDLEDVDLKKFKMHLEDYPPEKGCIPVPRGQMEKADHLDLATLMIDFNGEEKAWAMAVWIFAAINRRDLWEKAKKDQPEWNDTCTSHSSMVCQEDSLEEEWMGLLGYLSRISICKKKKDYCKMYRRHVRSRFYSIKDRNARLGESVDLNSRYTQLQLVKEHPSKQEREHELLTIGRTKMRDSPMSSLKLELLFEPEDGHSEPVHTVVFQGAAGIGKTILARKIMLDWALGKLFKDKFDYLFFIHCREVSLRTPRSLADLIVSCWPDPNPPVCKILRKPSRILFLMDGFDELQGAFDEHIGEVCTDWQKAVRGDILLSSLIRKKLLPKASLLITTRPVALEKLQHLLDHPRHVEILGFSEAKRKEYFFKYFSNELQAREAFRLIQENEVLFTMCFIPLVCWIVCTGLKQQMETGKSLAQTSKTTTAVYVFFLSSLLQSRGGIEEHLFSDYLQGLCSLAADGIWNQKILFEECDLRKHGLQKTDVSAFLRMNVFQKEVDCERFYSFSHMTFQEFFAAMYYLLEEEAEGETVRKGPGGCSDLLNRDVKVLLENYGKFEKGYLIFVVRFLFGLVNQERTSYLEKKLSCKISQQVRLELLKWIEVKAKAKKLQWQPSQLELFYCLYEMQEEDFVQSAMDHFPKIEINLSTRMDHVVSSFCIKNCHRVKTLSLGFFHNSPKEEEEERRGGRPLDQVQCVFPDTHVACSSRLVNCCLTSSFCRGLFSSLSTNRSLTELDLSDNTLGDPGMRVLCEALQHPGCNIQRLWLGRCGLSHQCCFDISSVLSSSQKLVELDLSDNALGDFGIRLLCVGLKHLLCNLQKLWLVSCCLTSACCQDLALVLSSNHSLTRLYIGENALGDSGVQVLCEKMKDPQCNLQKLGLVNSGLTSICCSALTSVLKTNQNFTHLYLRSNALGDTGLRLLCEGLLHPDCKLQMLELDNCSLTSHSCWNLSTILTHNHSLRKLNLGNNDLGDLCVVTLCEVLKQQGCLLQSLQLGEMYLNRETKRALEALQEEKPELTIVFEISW
Summary of the method: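 BMDMs primed with LPS 1.5 μg mL−1 for 3 h at 37 °C, compound for 1 h, nigericin 10 μM for 30 min. Fixed in 4% paraformaldehyde and permeabilized with 1% Triton X-100. Blocked in 1% BSA, primary antibody overnight at 4 °C, rhodamine secondary plus DAPI. ASC specks counted by fluorescence microscopy.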

[2] = biological target: T1, Signal transducer and activator of transcription 1 (Mus musculus) (UniProt P42225); test: Inhibition of STAT1 expression in LPS-treated mouse J774.A1 cells assessed as reduction in STAT1 phosphorylation at 50 to 200 nM treated for 1 hr by Western blot analysis; type: cell-based; settings: dose 50-200 nM
T1 sequence (whole entry): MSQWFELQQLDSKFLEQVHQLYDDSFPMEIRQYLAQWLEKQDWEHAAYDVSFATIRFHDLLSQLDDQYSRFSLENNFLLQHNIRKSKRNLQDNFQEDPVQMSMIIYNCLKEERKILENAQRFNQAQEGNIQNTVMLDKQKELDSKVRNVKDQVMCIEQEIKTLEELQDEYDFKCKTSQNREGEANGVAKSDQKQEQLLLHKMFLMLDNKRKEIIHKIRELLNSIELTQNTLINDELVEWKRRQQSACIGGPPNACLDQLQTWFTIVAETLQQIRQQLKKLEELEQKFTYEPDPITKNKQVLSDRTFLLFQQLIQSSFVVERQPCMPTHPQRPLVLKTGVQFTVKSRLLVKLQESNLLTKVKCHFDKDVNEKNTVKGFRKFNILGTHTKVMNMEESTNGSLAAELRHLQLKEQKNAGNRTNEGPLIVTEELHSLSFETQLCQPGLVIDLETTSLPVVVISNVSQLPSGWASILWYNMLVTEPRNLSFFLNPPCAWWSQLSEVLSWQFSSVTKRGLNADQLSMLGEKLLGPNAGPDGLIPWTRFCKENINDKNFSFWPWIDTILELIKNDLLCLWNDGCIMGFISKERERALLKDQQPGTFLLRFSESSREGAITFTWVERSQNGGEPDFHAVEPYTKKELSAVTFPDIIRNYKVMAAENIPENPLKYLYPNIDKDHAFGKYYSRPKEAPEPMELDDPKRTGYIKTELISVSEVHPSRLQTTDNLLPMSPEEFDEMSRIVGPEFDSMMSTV
Summary of the method: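 J774A.1 cells pretreated with LPS and compound, lysed in RIPA. pSTAT1, STAT1, pSTAT3, STAT3, pSTAT5 and STAT5 detected by SDS-PAGE western blot with ECL.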

Cc1cc(/C=C/C(=O)c2ccc(C(=O)N[C@@H](Cc3ccccc3)C(=O)N[C@@H](CC(C)C)B(O)O)cc2)cc(C)c1O
inhibition [1]: Active
inhibition [2]: Active
